Data taken from ChEMBL document CHEMBL4251721, “Imidazole Alkaloids and Their Zinc Complexes from the Calcareous Marine Sponge Leucetta chagosensis” (J Nat Prod, 2018).
Active and inactive are the calls of the source. No cut-off for these calls is given here.

Columns and labels:
THP-1 [1] = assay: Antiinflammatory activity in human THP1 cells assessed as inhibition of LPS-stimulated IL-6 production by measuring IL-6 level in serum at 10 uM preincubated for 2 hrs followed by LPS addition measured after 22 hrs by flow cytometry (reference value: 6100 +/- 200 pg/ml); type: functional
THP-1 [2] = assay: Antiinflammatory activity in human THP1 cells assessed as inhibition of LPS-stimulated TNFalpha production by measuring TNF-alpha level in serum at 10 uM preincubated for 2 hrs followed by LPS addition measured after 22 hrs by flow cytometry (reference value: 9900 +/- 300 pg/ml); type: functional
THP-1 [3] = assay: Antiinflammatory activity in human THP1 cells assessed as inhibition of LPS-stimulated MCP-1 level in serum at 10 uM preincubated for 2 hrs followed by LPS addition measured after 22 hrs by flow cytometry; type: functional, cell-based
THP-1 [4] = assay: Antiinflammatory activity in human THP1 cells assessed as inhibition of LPS-stimulated IL-10 level in serum at 10 uM preincubated for 2 hrs followed by LPS addition measured after 22 hrs by flow cytometry; type: functional, cell-based
THP-1 [5] = assay: Antiinflammatory activity in human THP1 cells assessed as inhibition of LPS-stimulated IL-12p70 level in serum at 10 uM preincubated for 2 hrs followed by LPS addition measured after 22 hrs by flow cytometry; type: functional, cell-based
A549 = assay: Cytotoxicity against human A549 cells assessed as reduction in cell viability after 72 hrs by CCK-8 assay; type: functional, cell-based; conditions: A549, 72 h
PC-9 = assay: Cytotoxicity against human PC9 cells assessed as reduction in cell viability after 72 hrs by CCK-8 assay; type: functional, cell-based; conditions: PC-9, 72 h
MCF7 [6] = assay: Cytotoxicity against human MCF7 cells assessed as reduction in cell viability after 72 hrs by CCK-8 assay; type: functional, cell-based; conditions: MCF7, 72 h
How it was run: (§1)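 Cells were kept at 37 °C in DMEM with 10% nondialyzed FBS and 2 mM L-glutamine. The Oct4-GFP line is MCF-7 made stem-like by lentiviral Oct4-GFP overexpression. Cells were seeded at 3000/well and grown 24 h, then exposed to six concentrations of compound (DMSO solutions) for 72 h.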

MCF7 [7] = assay: Induction of apoptosis in human MCF7 cells assessed as viable cells at 10 uM after 24 hrs by Annexin V-FITC/propidium iodide staining based flow cytometry (reference value: 96.6%); type: functional; conditions: MCF7, 24 h, read-out: Activity
MCF7 [8] = assay: Cytotoxicity against human MCF7 cells expressing Oct4-GFP assessed as reduction in cell viability after 72 hrs by CCK-8 assay; type: functional, cell-based; conditions: MCF7, 72 h
How it was run: as §1, with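 “h. CCK-8 was added for 2 h at 37 °C and A450 read to give IC50.” for “h.”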

MCF7 [9] = assay: Induction of apoptosis in human MCF7 cells assessed as viable cells at 5 uM after 24 hrs by Annexin V-FITC/propidium iodide staining based flow cytometry (reference value: 96.6%); type: functional; conditions: MCF7, 24 h, read-out: Activity
MCF7 [10] = assay: Induction of apoptosis in human MCF7 cells assessed as early apoptotic cells at 5 uM after 24 hrs by Annexin V-FITC/propidium iodide staining based flow cytometry (reference value: 0.866%); type: functional
MCF7 [11] = assay: Induction of apoptosis in human MCF7 cells assessed as late apoptotic cells at 5 uM after 24 hrs by Annexin V-FITC/propidium iodide staining based flow cytometry (reference value: 0.309%); type: functional
MCF7 [12] = assay: Induction of apoptosis in human MCF7 cells assessed as necrotic cells at 5 uM after 24 hrs by Annexin V-FITC/propidium iodide staining based flow cytometry (reference value: 2.19%); type: functional
MCF7 [13] = assay: Induction of apoptosis in human MCF7 cells assessed as early apoptotic cells at 10 uM after 24 hrs by Annexin V-FITC/propidium iodide staining based flow cytometry (reference value: 0.866%); type: functional
MCF7 [14] = assay: Induction of apoptosis in human MCF7 cells assessed as late apoptotic cells at 10 uM after 24 hrs by Annexin V-FITC/propidium iodide staining based flow cytometry (reference value: 0.309%); type: functional
MCF7 [15] = assay: Induction of apoptosis in human MCF7 cells assessed as necrotic cells at 10 uM after 24 hrs by Annexin V-FITC/propidium iodide staining based flow cytometry (reference value: 2.19%); type: functional
MCF7 [16] = assay: Induction of apoptosis in human MCF7 cells assessed as early apoptotic cells after 24 hrs by Annexin V-FITC/propidium iodide staining based flow cytometry; type: functional, cell-based
MCF7 [17] = assay: Induction of apoptosis in human MCF7 cells assessed as late apoptotic cells after 24 hrs by Annexin V-FITC/propidium iodide staining based flow cytometry; type: functional, cell-based

| Structure (SMILES) | Activity (THP-1 [1]) [pg/mL] | Activity (THP-1 [2]) [pg/mL] | inhibition (THP-1 [3]) | inhibition (THP-1 [4]) | inhibition (THP-1 [5]) | IC50 (A549) [µM] | IC50 (PC-9) [µM] | IC50 (MCF7 [6]) [µM] | also measured |
| --- | --- | --- | --- | --- | --- | --- | --- | --- | --- |
| CN/C(N)=N\C(=O)Nc1nc(Cc2ccc3c(c2)OCO3)cn1C | 5000 | 7800 | inactive | inactive | inactive | > 20 | > 20 | > 20 |  |
| COc1ccc(C2=C3C(=NC(=N)N3C)C(=O)c3c(OC)ccc(OC)c32)cc1 | 5400 | 9700 | inactive | inactive | inactive | > 20 | > 20 | > 20 |  |
| COc1ccc(Cc2nc(/N=C3\NC(=O)N(C)C3=O)n(C)c2Cc2ccc(OC)c(OC)c2O)cc1 [PYRONAAMIDINE] |  |  |  |  |  | 7.8 | 5.6 | 5.2 | viability at 10 µM (MCF7 [7]): 34.8%; IC50 (MCF7 [8]): 10 µM; viability at 5 µM (MCF7 [9]): 82%; Activity (MCF7 [10]): 10.2%; Activity (MCF7 [11]): 6.25%; Activity (MCF7 [12]): 1.54%; Activity (MCF7 [13]): 32.3%; Activity (MCF7 [14]): 30.1%; Activity (MCF7 [15]): 2.55%; Activity (MCF7 [16]): Dose-dependent effect; Activity (MCF7 [17]): Dose-dependent effect |
| CNC1=N/C(=N/c2nc(Cc3ccc4c(c3)OCO4)cn2C)C(=O)O1 | 7600 | 9900 | inactive | inactive | inactive | > 20 | > 20 | > 20 |  |
| Nc1cccc2c1C(=O)N(C1CCC(=O)NC1=O)C2=O (configuration not stated) [POMALIDOMIDE] |  | 7500 |  |  |  |  |  |  |  |
| CC(C)=CCC/C(C)=C/Cc1cc(-c2coc3cc(O)ccc3c2=O)ccc1O | 2700 |  |  |  |  |  |  |  |  |
| CC(=O)O[C@H]1C(=O)[C@@]2(C)[C@H]([C@H](OC(=O)c3ccccc3)[C@]3(O)C[C@H](OC(=O)[C@H](O)[C@@H](NC(=O)c4ccccc4)c4ccccc4)C(C)=C1C3(C)C)[C@]1(OC(C)=O)CO[C@@H]1C[C@@H]2O [PACLITAXEL] |  |  |  |  |  | 0.0032 | 0.0027 |  |  |
